In the library only some 1.8% were active in any assay of this set; here they are far more common.
TDP2 absorb – human TDP2 enzyme inhibitors, primary screen, biochemical, epi absorbance, recombinant enzyme | AID 720702, 2013 | inhibition, % at 12.8 µM | T5PNP hydrolysis, p-nitrophenol absorbance 415 nm | 370,000 tested, 0.34% active;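 active = inhibition above the mean of all tested compounds plus 3 SD, set per campaign, cut at about 25% in these data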
Target sequence (O95551 whole entry, looked up): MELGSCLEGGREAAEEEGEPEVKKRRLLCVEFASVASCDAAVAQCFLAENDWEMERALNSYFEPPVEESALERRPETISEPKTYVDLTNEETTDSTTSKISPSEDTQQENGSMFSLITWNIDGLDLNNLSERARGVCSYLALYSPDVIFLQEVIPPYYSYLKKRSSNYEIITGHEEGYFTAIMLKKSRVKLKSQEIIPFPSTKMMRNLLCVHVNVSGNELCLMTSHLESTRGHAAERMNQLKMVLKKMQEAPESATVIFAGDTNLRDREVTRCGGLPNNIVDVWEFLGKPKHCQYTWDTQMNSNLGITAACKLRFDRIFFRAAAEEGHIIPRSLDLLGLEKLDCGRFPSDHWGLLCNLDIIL
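System – recombinant human TDP2 · Amount – 120 nM TDP2 per well · Buffer or medium – Mg2+-containing Tris-HCl buffer, pH 7.5 · Reagent – T5PNP substrate, 5 mM · Dosing – 12.8 µM single point, 1% DMSO · Incubation – 2 h at 37 °C · Measured by – epi absorbance · Read-out basis – percent inhibition · Benchmarks – high control without enzyme, low control DMSO plus TDP2 · Repeats – singlicate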
MBD2 DNA inh – inhibitors of MBD2 binding to methylated DNA, primary screen, biochemical, TR-FRET, DNA-binding domain, human. Methyl-CpG-binding domain protein 2 (Homo sapiens), Q9UBB5. MBD2 binding to methylated oligonucleotide. inhibition, % at 4.4 µM. 370,000 tested, 0.31% active. AID 686964, 2013; in the data active = inhibition above about 13%
NSD2 HMT inh – NSD2 histone methyltransferase inhibitors, primary screen, biochemical, AlphaScreen, single concentration, set 2 | NSD2 peptide methylation, 120 min | 310,000 tested, 0.54% active | AID 743445, 2014 | Histone-lysine N-methyltransferase NSD2 (Homo sapiens), O96028 | inhibition, % at 12.5 µM; in the data active = inhibition above about 50%
UHRF1 MBD2 ctr – UHRF1 methylated DNA binding inhibitors, primary screen, counter-screen for MBD2 inhibitor project, biochemical, TR-FRET, human UHRF1, single concentration; inhibition, % at 4.4 µM; E3 ubiquitin-protein ligase UHRF1 (Homo sapiens), Q96T88; 370,000 tested, 0.75% active; AID 687016, 2013; UHRF1 binding to methylated oligo; in the data active = inhibition above about 21%;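 also: UHRF1 SRA domain binding a hemimethylated CpG hairpin DNA probe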
LEDGF integ inh – blockers of LEDGF/p75-dependent integrase strand transfer – biochemical, TR-FRET, high throughput, primary screen; HIV-1 integrase (with human LEDGF/p75); 370,000 tested, 0.64% active; inhibition, % at 3.7 µM; TR-FRET IN-LEDGF/p75 DNA integration, Eu/Cy5;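 active = inhibition above the screen-wide mean plus 3 SD, cut at about 13% in these data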;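 also: signal is the Cy5 over europium emission ratio at 671 and 618 nm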
CASP6 VEID inh – human caspase-6 inhibitors, primary screen, biochemical, VEID-R110 fluorescence, single point, set 2; inhibition, % at 12.5 µM; AID 686996, 2013; purified caspase-6, Z-VEID-R110 cleavage fluorescence; 350,000 tested, 0.53% active;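 active = mean inhibition across replicates at least about 35%, with every replicate also reaching that limit, limit read from the data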
Target sequence (P55212 24-179 limits assumed): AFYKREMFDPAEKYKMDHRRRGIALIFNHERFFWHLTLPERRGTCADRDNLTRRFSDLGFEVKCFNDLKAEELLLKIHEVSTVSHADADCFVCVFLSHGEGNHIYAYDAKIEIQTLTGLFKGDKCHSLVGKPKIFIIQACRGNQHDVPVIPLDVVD
Target sequence (P55212 194-293 limits assumed): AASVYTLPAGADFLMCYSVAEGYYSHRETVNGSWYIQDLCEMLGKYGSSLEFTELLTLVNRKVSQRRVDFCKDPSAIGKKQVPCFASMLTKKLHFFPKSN
A number is an active result; . = inactive; / = no result given.

SMILES	TDP2 absorb	MBD2 DNA inh	NSD2 HMT inh	UHRF1 MBD2 ctr	LEDGF integ inh	CASP6 VEID inh
CC(C)C(=O)Nc1cccc(N2CCN(CCCN3C(=O)C4CCCCN4C3=O)CC2)c1 (stereo not drawn)	.	.	.	23	.	.
Cc1ccc(C)c(OCCC(=O)N2CCN(S(=O)(=O)c3cc(F)ccc3F)CC2)c1	.	.	.	.	.	45
CC(C)NC(=O)N1CC(=O)N2[C@H](CO)[C@H](c3ccc(C#CCN(C)C)cc3)[C@@H]2C1	/	/	/	/	/	.
Cc1cc(-n2nnc3ccccc32)nc2ccccc12	.	.	.	.	.	55
CCOc1ccccc1NC(=O)CCS(=O)(=O)c1ccc(Br)cc1	.	.	.	.	.	71
O=C(COc1ccc(Cl)cc1)OCc1ccc(Cl)cc1	.	.	.	40	.	.
Cc1csc2c(=O)sc(NC(=O)c3ccco3)nc12	.	.	.	.	.	.
Cc1noc(C)c1NC(=O)N[C@H]1CC[C@H](CCNC(=O)C2CCC2)O[C@H]1CO	/	/	/	/	/	.
C=C(NC(=O)C(=C)NC(=O)c1csc(C2=NC3c4csc(n4)C4NC(=O)c5csc(n5)C(C(C)(O)C(C)O)NC(=O)C5CSC(=N5)/C(=C/C)NC(=O)C(C(C)O)NC(=O)c5csc(n5)C3(CC2)NC(=O)C(C)NC(=O)C(=C)NC(=O)C(=C)NC(=O)C(C(C)C)NC2C=Cc3c(C(C)O)cc(nc3C2O)C(=O)OC4C)n1)C(N)=O (stereo not drawn)	.	.	/	.	32	.
O=C(NCCNCc1ccccc1)c1ccco1	.	.	.	.	.	63.5
CC=Cc1ccc2n(c1=O)C[C@@H]1[C@@H](CO)[C@H](C(=O)NC3CCC3)[C@H]2N1Cc1ccncc1 (mixture of isomers)	/	/	/	/	/	.
CN(C)C(=O)c1ccc(-c2ccc([C@@H]3[C@H]4CN(C(=O)C5CCCC5)CCCCN4[C@H]3CO)cc2)cc1	/	/	/	/	/	.
Cc1ccccc1N/C(SCc1ccc(Cl)cc1)=C(/C#N)C(=O)NCc1ccco1	.	.	.	22	.	/
C[C@@H]1CN([C@H](C)CO)C(=O)Cc2cc(NS(=O)(=O)c3ccccc3)ccc2O[C@H]1CN(C)Cc1ccc2c(c1)OCO2	/	/	/	/	/	.
CC(C)CC#Cc1ccc([C@H]2[C@@H](CO)N3C(=O)CN(C(=O)c4cnccn4)C[C@@H]23)cc1	/	/	/	/	/	.
C[C@H](CO)N1C[C@H](C)[C@@H](CN(C)C(=O)c2cnccn2)Oc2cc(C#CCC3CCCC3)ccc2S1(=O)=O	.	.	/	23	.	.
Cc1onc(-c2c(F)cccc2Cl)c1C(=O)N1CCN(c2ncccn2)CC1	.	.	.	.	.	.
COc1cc(C(=O)NC2CCN(C)CC2)ccc1Nc1ncc2c(n1)N(Cc1ccccc1)CCC(=O)N2C	.	.	/	.	.	.
COc1ccc2c3c(n(C)c2c1)[C@@H](CO)N(C(=O)Nc1ccc(F)cc1)CC31CN(C(=O)Nc2c(C)noc2C)C1	/	/	/	/	/	.
CCCCC1=CC2=CC(=O)C(C)(OC(=O)CC)C(=O)C2=CO1 (stereo not drawn)	.	.	/	.	.	.
Cc1ccc(N=Cc2ccc(N(C)C)cc2)cc1	.	.	.	.	.	/
CCOc1ccccc1C1C(C(=O)Nc2ccccc2OC)=C(C)Nc2nc(CCCO)nn21 (stereo not drawn)	.	.	/	22.2	.	.
C[C@H]1CN([C@@H](C)CO)C(=O)CCCn2nncc2CO[C@@H]1CN(C)S(=O)(=O)c1ccc(Oc2ccccc2)cc1	/	/	/	/	/	.
CCCOC(=O)CCCCCCCCC(O)CN1CCCCC1 (stereo not drawn)	.	.	.	23	.	.
CC(C)N=C(Nc1cccnc1)c1ccccc1	.	.	.	.	.	39
SMILES	TDP2 absorb	MBD2 DNA inh	NSD2 HMT inh	UHRF1 MBD2 ctr	LEDGF integ inh	CASP6 VEID inh
CCc1ccc(NS(=O)(=O)c2cc(OC)ccc2OC)cc1	.	.	/	.	.	58
C(=N\NCc1ccccc1)/c1ccc2ncccc2c1	.	.	.	.	.	.
CSc1ccc(S(=O)(=O)NCC(=O)OC(C)C(=O)NCc2ccccc2)cc1[N+](=O)[O-] (stereo not drawn)	.	.	.	27	.	.
Cc1coc2c1c(C)cc1oc(=O)c(CC(=O)NCC(=O)NCC(=O)O)c(C)c12	.	.	.	.	.	.
CCC(=O)Nc1ccc2c(c1)C(=O)N(C)[C@@H]1CC[C@@H](CC(=O)N3CCCCC3)O[C@H]1CO2	/	/	/	/	/	.
CC(CN1CCCC1)C(=O)NN (stereo not drawn)	.	.	.	.	.	.
Cc1ccc(S(=O)(=O)NC2=NCN(CCOC(=O)c3ccccc3)CN2)cc1	.	.	.	.	.	.
COc1ccc2c3c([nH]c2c1)[C@H](CO)N(C(=O)Nc1ccc(F)cc1)CC31CCN(CC2CC2)CC1	/	/	/	/	/	.
CC(=O)OCC1=C(C(=O)O)N2C(=O)[C@@H](NC(=O)CSc3ccncc3)[C@H]2SC1	.	.	.	.	.	38
Oc1ccc(/C=N/Nc2ccnc3cc(Cl)ccc23)c(O)c1	.	.	.	.	.	69
O=C(NN=C1CCCC1)c1n[nH]c2c1CCCC2	.	.	.	.	.	.
O=S(=O)(NCc1ccc2c(c1)OCO2)c1ccc2c(c1)oc1ccccc12	.	.	.	29	.	.
COC1=C[C@H](C(=O)NCc2ccc(Cl)cc2)C(C)C(c2ccccc2)CC1=O (stereo partly drawn)	.	.	/	.	.	/
COc1ccc(CCNC(=O)CSc2cc(=O)[nH]c(N)n2)cc1OC	.	.	/	24	.	/
Cc1ccc(S(=O)(=O)N2CCOCC2)cc1NC(=O)CNCc1ccccn1	.	.	.	27	.	.
CCCCC(=O)c1ccc(O)cc1	.	.	.	.	.	.
CNC[C@H]1OCCCC[C@@H](C)Oc2ccc(NS(=O)(=O)c3ccccc3)cc2C(=O)N([C@@H](C)CO)C[C@@H]1C	/	/	/	/	/	.
CC(CN1CCCCC1)C(=O)NN (stereo not drawn)	.	.	.	21	.	.
O=C1CN(C(=O)CNCc2ccc(Cl)cc2)c2ccccc2N1	.	.	.	62	.	.
O=C(Cn1cnc2c(NCc3ccccc3)ncnc21)NCc1ccc2[nH]ccc2c1	.	.	/	24	.	.
Cc1cccc(Nc2ncnc3onc(-c4ccc(F)cc4)c23)c1C	.	.	/	.	.	.
CC(C)C[C@H]1CN(CCCC[C@@H]2CNC(=O)C(=O)N2CC2CCCCC2)C(=O)C(=O)N1CCc1ccccc1	.	.	/	21.4	.	.
O=c1[nH]c(SCc2nc3ccccc3c(=O)n2-c2ccccc2)nc2ccccc12	.	.	.	35	.	/

Screening data deposited in PubChem by several laboratories.
